The values below come from publication PMC10012271 (ACS Infectious Diseases, 2023).

In general, MIC refers to the lowest concentration that inhibits growth of the organism.

The target in data set [1] is human recombinant glyoxylase II (Homo sapiens, UniProt Q16775). The experiment in a line: Binding specificity, glyoxylase II activity. The class given is biochemical. As to conditions: for reduction of glyoxylase II activity: concentration not stated in the sentence (Table S2).
The subject of data set [2] is Klebsiella pneumoniae ATCC 700603. The experiment in a line: MIC, broth microdilution / checkerboard. The class given is cell-based. A general note: Broth dilution looks for growth in wells or tubes with falling amounts of substance.
The subject of data set [3] is Klebsiella pneumoniae NDM. The experiment in a line: MIC, broth microdilution / checkerboard. The class given is cell-based. In short, it runs like this:
(§1)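 Two-fold dilution series in Mueller Hinton broth, per CLSI. Meropenem stock was in water and test compound stock in 50% DMSO, with final DMSO <1.0%. Wells got a 0.5 McFarland-standardised inoculum and were incubated at 35 °C for 18–20 h. MIC was the lowest concentration with no visible growth, run in triplicate.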

The test system of another data set is E. coli FEK (NDM-4). The experiment in a line: Antimicrobial susceptibility testing, broth microdilution. In kind it is cell-based. The settings on record: Escherichia coli, read-out: MIC alone. In outline:
as §1

The next data set concerns K. pneumoniae NDM. The experiment in a line: Time kill kinetic study. The class given is cell-based. The settings on record: without BP1. In outline: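 Overnight culture was diluted to about 10^6 cfu/mL and exposed to test compound fixed at 32 mg/L plus meropenem 0.5, 1 or 2 mg/L. Incubation was at 35 °C with 100 rpm shaking, alongside drug-free and meropenem-only controls. At 0, 2, 4, 6, 8 and 24 h, 0.1 mL was plated on MHA and incubated at 35 °C for ≥18 h, then cfu/mL counted. Analysis was by ANOVA.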

A further data set relates to E. coli ATCC 25922. The experiment in a line: Antimicrobial susceptibility testing, broth microdilution. In kind it is cell-based. As to conditions: Escherichia coli, ATCC25922, read-out: MIC alone. In short, it runs like this: as §1
Data set [4] has as its system E. cloacae IR 386 (NDM-1). The description is as above. In kind it is cell-based. As to conditions: Enterobacter cloacae, read-out: MIC alone. In short, it runs like this: as §1
Data set [5] is described as follows: In vivo single-dose pharmacokinetics. The arrangement: species or system BALB/c mice. As to conditions: 10 mg/kg.b.w IP, plasma. In short, it runs like this:
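Female BALB/c mice, 6–8 weeks, acclimatised two weeks, got meropenem 10 mg/kg.b.w plus test compound 10 mg/kg.b.w together IP. Animals were killed at 0, 5, 15, 30, 45, 60, 90 and 120 min post-dose, with blood taken by cardiac puncture and stored at −80 °C. Drugs were quantified by LC–MS/MS (C18, water/acetonitrile with 0.1% TFA gradient, ESI, MRM mode).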

Another data set relates to E. cloacae KAR (VIM-1). The experiment in a line: Antimicrobial susceptibility testing, broth microdilution. As to conditions: Enterobacter cloacae, read-out: MIC alone. In kind it is cell-based. In short, it runs like this: as §1
A further data set concerns E. coli TWA (IMP-8). The data set is described as above. The settings on record: Escherichia coli, read-out: MIC alone. In kind it is cell-based. In short, it runs like this:
as §1

The test system of another data set is E. coli JAP (IMP-1). The data set is described as above. In kind it is cell-based. As to conditions: Escherichia coli, read-out: MIC alone. In short, it runs like this:
as §1

Data set [6] deals with K. pneumoniae USA 449 (NDM). The description is as above. As to conditions: Klebsiella pneumoniae, read-out: MIC alone. In kind it is cell-based. In outline:
as §1

A further data set concerns E. coli AUS 271 (NDM-1). The data set is described as above. The class given is cell-based. The settings on record: Escherichia coli, read-out: MIC alone. In outline: as §1

Converted amounts (≈) assume the structure as drawn. “Also recorded” adds a separate entry of the source.

In the case of `O=C(O)CN(CCN(CC(=O)O)CC(=O)O)CC(=O)O` [EDTA], the “reduction of glyoxylase II activity” value in [1] amounted to 39%.

Turning to `O=C(O)CN1CCN(CC(=O)O)CCN(CC(=O)O)CC1` [NOTA, 1,4,7-triazacyclononane-1,4,7-triacetic acid], the “inhibition of glyoxylase II” value in [1] (up to 500 μM) was “did not reduce the activity”. Besides, the MIC result in data set [2] (drug alone) is reported as “do not possess any activity; also recorded: resistant from 256 to 0.125”; in [3] (drug alone), “do not possess any activity”.

On to `c1ccc(CN(CCN(Cc2ccccn2)Cc2ccccn2)Cc2ccccn2)nc1` [TPEN, N,N,N′,N′-tetrakis(2-pyridinylmethyl)-1,2-ethanediamine], for which the “reduction of glyoxylase II activity” value in data set [1] stood at 48%.

Take `C[C@@H](O)[C@H]1C(=O)N2C(C(=O)O)=C(S[C@@H]3CN[C@H](C(=O)N(C)C)C3)[C@H](C)[C@H]12` [meropenem]: the MIC in the data set on E. coli FEK (NDM-4) worked out at 128 mg/L (≈ 334 µM); in the data set on E. coli ATCC 25922, 0.06 mg/L (≈ 0.156 µM); in data set [4], 32 mg/L (≈ 83.4 µM); in data set [2] (Klebsiella pneumoniae, ATCC700603), 0.03 mg/L; with E. cloacae KAR (VIM-1) it was 16 mg/L (≈ 41.7 µM); in the data set with E. coli TWA (IMP-8) it was 4 mg/L (≈ 10.4 µM). Further, the minimal inhibitory concentration (MIC) in data set [3] (Klebsiella pneumoniae) amounted to 128 mg/L; in the data set on E. coli JAP (IMP-1), 8 mg/L (≈ 20.9 µM); in [6], 128 mg/L (≈ 334 µM); in the data set on E. coli AUS 271 (NDM-1) it was 128 mg/L (≈ 334 µM). Moreover, the “time-kill activity, meropenem-only test group” value in the data set with K. pneumoniae NDM was “ineffectiveness”. The “time of peak concentration (Cmax) post drug administration” value in data set [5] was determined as 15 min.
